We go through one compound from ChEMBL document CHEMBL5038583, “Highly Potent and Selective Butyrylcholinesterase Inhibitors for Cognitive Improvement and Neuroprotection” (J Med Chem, 2021).

Data set [1] deals with PC-12. Briefly: Cytotoxicity against rat PC-12 cells assessed as reduction in cell viability incubated for 24 hrs by MTT assay. It counts as functional, cell-based. The conditions noted are these: PC-12, 24 h. In outline:
(§1)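 Cells seeded at 1 × 10⁴/well in DMEM with 10% FBS and left overnight, then given compound (DMSO stock diluted in DMEM) for 24 h at 37 °C. MTT added for 4 h, formazan dissolved in DMSO, absorbance read at 492 nm. Viability taken as OD treated/OD DMEM × 100%; IC50 from three independent experiments, mean SD.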

Data set [2] deals with HepG2. Briefly: Cytotoxicity against human HepG2 cells assessed as reduction in cell viability incubated for 24 hrs by MTT assay. It counts as functional, cell-based. Conditions: HepG2, 24 h. The procedure, abridged:
as §1

Data set [3] can be described thus: Oral bioavailability in overnight fasted Sprague-Dawley rat at 10 mg/kg measured upto 1440 mins by LC/MS/MS analysis. It counts as ADME, organism-based. Conditions: in vivo. In outline: (§2)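 Male SD rats (180−220 g), n = 8 per route, fasted overnight with water available. Single 10 mg/kg dose p.o. or i.v. in DMSO/PEG400/saline (10:80:10). Retro-orbital blood taken into heparinized tubes at 1–1440 min. Plasma precipitated with methanol containing theophylline internal standard, then LC/MS/MS against a blank-plasma standard curve. Parameters from noncompartmental extravascular analysis; mean ± SD.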

Data set [4] can be described thus: AUC (0 to t) in overnight fasted Sprague-Dawley rat at 10 mg/kg, po measured upto 1440 mins by LC/MS/MS analysis. Also on record: route oral, dose 10 mg/kg, time <=1440. The conditions noted are these: in vivo. It counts as ADME, organism-based. In outline:
as §2

Data set [5] is described as follows: Cmax in ICR mouse plasma at 10 mg/kg, po measured upto 240 mins. Type of data set: ADME, organism-based. Also on record: route oral, dose 10 mg/kg, time <=240. In outline: (§3)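 ICR mice given 10 mg/kg orally in 5% DMSO/40% PEG400/55% saline (1 mg/mL). Blood (retro-orbital) and brain collected at 30, 60, 120 and 240 min. Brain homogenized in 2 volumes PBS, extracted with ethyl acetate, dried and reconstituted in mobile phase. Plasma processed as in the rat study; LC/MS/MS. Brain/plasma ratios from exposures, AUC(B) vs AUC(P).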

A short description of data set [6]: Ratio of AUC in brain to plasma of ICR mouse at 10 mg/kg, po measured upto 240 mins. It counts as ADME, organism-based. Conditions: read-out: Ratio AUC. In outline: as §3
A short description of data set [7]: Tmax in overnight fasted Sprague-Dawley rat at 10 mg/kg, iv measured upto 1440 mins by LC/MS/MS analysis. Conditions: in vivo. Type of data set: ADME, organism-based. In outline: as §2
For data set [8], the system named is Mus musculus. Description: Anti-alzheimer activity in amyloid beta(1 to 42)-induced ICR mouse model of cognitive impairment assessed as simplification of trajectories at 15 mg/kg, ig administered at days 2 to 14 by Morris water maze test. Type of data set: functional, organism-based. In outline: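 ICR mice, n = 8 per group. Aggregated Aβ1-42 (5 mM DMSO stock incubated 24 h at 37 °C in saline at 2 mg/mL) given 10 μg per mouse icv on day 1; saline icv for sham. Compound 15 mg/kg intragastric on days 2−14; donepezil reference. Morris water maze training days 9−13, probe trial day 14; tracks recorded; mean ± SD.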

The target of data set [9] is Cholinesterase (Homo sapiens, UniProt P06276). Briefly: Inhibition of human serum BChE using butyrylthiocholine iodide as substrate preincubated for 20 mins followed by substrate addition and measured after 2 mins by DTNB-reagent based Ellman's method. In outline:
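hBChE at 0.015 units/mL with DTNB in phosphate buffer pH 8.0, preincubated 20 min at room temperature with at least six concentrations (10⁻⁴−10⁻⁹). Butyrylthiocholine iodide (0.075 M solution) added; A412 read after 2 min at 25 °C. IC50 from % activity vs log concentration; triplicates in at least three runs.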

For data set [10], the system named is Mus musculus. Briefly: Antialzheimer activity in scopolamine-induced ICR mouse model of cognitive impairment assessed as reduction in escape latency at 30 mg/kg, ig administered for 10 consecutive days by Morris water maze test. Type of data set: functional, organism-based. In outline: (§4)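 Male ICR mice (8−10 weeks, 18−20 g), n = 8 per group. Compound at 15 or 30 mg/kg intragastric in DMSO/saline (10:90), given 30 min before scopolamine 3 mg/kg i.p., for 10 consecutive days; tacrine 15 mg/kg as reference. Morris water maze: 5 days of training, probe trial on day 6 with platform removed. Escape latency and trajectory recorded; mean ± SD.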

Data set [11] has as its system SH-SY5Y. Description: Neuroprotective activity against glutamate-induced cytotoxicity in human SH-SY5Y cells at 10 uM pretreated for 2 hrs followed by glutamate stimulation and measured after 24 hrs by MTT assay. It counts as functional, cell-based. Conditions: time 26.0 hrs. The procedure, abridged:
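SH-SY5Y cells seeded at 5000 per well and grown 24 h. Pretreated 2 h with compound (2.5 or 10 μM, diluted in DMEM from 10⁻¹ M DMSO stock), then H₂O₂ 200 μM, glutamate 20 mM or aggregated Aβ1-42 15 μM for 24 h. MTT added for 4 h, formazan dissolved in DMSO, absorbance read at 492 nm. Viability relative to untreated control; mean ± SEM, n = 3.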

Data set [12] can be described thus: MRT (0 to infinity) in overnight fasted Sprague-Dawley rat at 10 mg/kg, iv measured upto 1440 mins by LC/MS/MS analysis. It counts as ADME, organism-based. The conditions noted are these: in vivo. In outline: as §2
A short description of data set [13]: Metabolic stability in human liver microsomes assessed as half life at 1 uM measured upto 45 mins in presence of NADPH by LC/MS/MS analysis. It counts as ADME, Microsome. In outline:
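Human liver microsomes 0.5 mg/mL, compound 1 μM final, NADPH 2 mM, at 37 °C. Reactions stopped at 0, 5, 15, 30 and 45 min with acetonitrile containing imipramine internal standard. LC/MS/MS quantitation relative to 0 min; initial rates used for t1/2 and intrinsic clearance; ketanserin as assay control. Mean of two independent experiments.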

A short description of data set [14]: Tmax in overnight fasted Sprague-Dawley rat at 10 mg/kg, po measured upto 1440 mins by LC/MS/MS analysis. Type of data set: ADME, organism-based. Conditions: in vivo, 24 h. The procedure, abridged: as §2
The test system of data set [15] is Mus musculus. Briefly: Anti-alzheimer activity in amyloid beta(1 to 42)-induced ICR mouse model of cognitive impairment assessed as enhanced alternation performance by measuring total number of arm entries at 15 mg/kg, ig administered at days 2 to 14 and measured on day 15 by Y-maze test. It counts as functional. In outline: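 Oligomerized Aβ1-42 (10 μg per mouse, icv) given on day 1; saline icv for sham. Dosing 15 mg/kg ig on days 2−14 (donepezil as positive control), n = 8. Spontaneous alternation read on day 15 in a three-arm grey PVC Y maze, arms at 120°. Mean SD.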

The nature of data set [16]: AUC (0 to t) in ICR mouse brain at 10 mg/kg, po measured upto 240 mins. Also on record: route oral, dose 10 mg/kg, time <=240. Type of data set: ADME, organism-based. In outline: as §3
In data set [17] the test system is Mus musculus. Description: Antialzheimer activity in ICR mouse assessed as reduction in scopolamine-induced cognitive impairment at 30 mg/kg, ig administered for 10 consecutive days by Morris water maze test. Type of data set: functional, organism-based. Conditions: time 10.0 day. The procedure, abridged:
as §4

Data set [18] concerns Mus musculus. Description: Anti-alzheimer activity in scopolamine-induced ICR mouse model of cognitive impairment assessed as simplification of trajectories at 30 mg/kg, ig administered for 10 consecutive days by Morris water maze test. It counts as functional, organism-based. The procedure, abridged: as §4

The structures appear in SMILES notation. Calls of active or inactive are those of the source. No cut-off for these calls is given here.

Chain of Cholinesterase (P06276 whole entry): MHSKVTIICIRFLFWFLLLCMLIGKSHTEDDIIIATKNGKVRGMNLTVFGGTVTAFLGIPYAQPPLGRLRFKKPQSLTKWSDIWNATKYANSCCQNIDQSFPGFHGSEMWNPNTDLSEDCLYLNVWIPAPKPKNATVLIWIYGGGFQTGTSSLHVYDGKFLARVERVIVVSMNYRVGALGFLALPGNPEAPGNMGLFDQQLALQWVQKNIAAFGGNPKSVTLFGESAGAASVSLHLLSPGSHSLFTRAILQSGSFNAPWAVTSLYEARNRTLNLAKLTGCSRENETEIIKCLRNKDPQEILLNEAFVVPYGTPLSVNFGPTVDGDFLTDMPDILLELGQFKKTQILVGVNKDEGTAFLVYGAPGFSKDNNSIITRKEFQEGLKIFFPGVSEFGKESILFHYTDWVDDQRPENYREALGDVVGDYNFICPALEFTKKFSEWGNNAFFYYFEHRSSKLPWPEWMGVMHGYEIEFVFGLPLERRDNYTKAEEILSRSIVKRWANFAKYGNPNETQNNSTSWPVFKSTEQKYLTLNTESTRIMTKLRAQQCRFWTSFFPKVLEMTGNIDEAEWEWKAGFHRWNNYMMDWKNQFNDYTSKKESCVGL

Take `Nc1nonc1-c1nc2ccccc2n1CC(=O)Nc1cnc2ccccc2c1`: the IC50 was found to be 33.5 µM in data set [1], 84.3 µM in [2] and 0.016 µM in [9]. In data set [3], the bioavailability was determined as 73.4%. This compound also showed an AUC(0-t) at 24 h in data set [4] of 628 ng·h/mL. Also, the highest concentration (Cmax) in data set [5] was found to be 49.9 ng/mL. Besides, the Kp at 4 h in data set [6] is 0.36. Further, the values for the Tmax in [7] and in data set [14] were 1.02 min and 9.5 h, respectively. Moreover, the result in [8], in [10], in data set [11], in [15], in data set [17] and in data set [18] was Active. Besides, the MRT inf in data set [12] was 14.1 h. For the same compound, the half-life at 1 µM in data set [13] amounted to 2.65 h. For the same compound, the AUC(0-t) at 4 h in data set [16] was determined as 34.1 ng·h/mL.
